# Screening data from PubChem BioAssay.
# Compounds with a hit are over-represented: about 4.4% of the library has one in this group of screens.
# AI-2 QS mod – Vibrio harveyi AI-2 quorum sensing modulation; Vibrio harveyi JMH597 AI-2 luminescence/OD600 ratio, 9 h; active compounds read low; strain lacks LuxN and CqsS sensors; 0 = neutral-control median; activity change, % at 7.5 µM; hit rate 0.4% among 300,000; AID 2094; in the data active means activity change below about -75%, passing the limit was not always enough;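 further: luminescence divided by OD600 gain over 9 h not by final OD600 alone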
# TbMetRS inhib – blocks T. brucei methionyl-tRNA synthetase activity; purified T. brucei MetRS, ATP depletion, Kinase-Glo luminescence; hit rate 0.4% among 360,000; AID 624268; inhibition, % at 11.9 µM;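 active means inhibition above a per-plate cutoff of the control wells' mean inhibition plus 3 SD, cut at about 5.5% in these data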;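 further: 0% = DMSO wells median and 100% = median of wells with control inhibitor compound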
#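 Material: parasite MetRS enzyme / Replication: singlicate, one well per compound / Signal: luminescence of leftover ATP / Schedule: 2 h aminoacylation at 25 °C after 15 min preincubation / Medium: HEPES-MgCl2-KCl buffer plus DTT, spermine, BSA, pyrophosphatase / Doses: 11.9 µM single point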
# MsrA inh – inhibits bovine methionine sulfoxide reductase A. purified bovine MsrA, absorbance read-out. inhibition, % at 15.5 µM. hit rate 0.75% among 360,000; in the data active means inhibition above about 4.5%;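 further: 0% = vehicle wells with enzyme and 100% = reference inhibitor wells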
# bovine MsrA act – activators of bovine methionine sulfoxide reductase A; activation, % at 10.6 µM; hit rate 0.3% among 360,000; AID 602163; purified bovine MsrA, absorbance read-out; in the data active means activation above about 7.5%;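 further: 0% = vehicle and 100% = reference activator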
# AHR act – activates the human aryl hydrocarbon receptor; AHR-responsive luciferase reporter cells, luminescence; activation, % at 5 µM; hit rate 2.5% among 320,000; AID 2796; in the data active means activation above about 47%;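 further: 0% = vehicle wells and 100% = reference agonist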
# Target sequence (P35869 whole entry, looked up): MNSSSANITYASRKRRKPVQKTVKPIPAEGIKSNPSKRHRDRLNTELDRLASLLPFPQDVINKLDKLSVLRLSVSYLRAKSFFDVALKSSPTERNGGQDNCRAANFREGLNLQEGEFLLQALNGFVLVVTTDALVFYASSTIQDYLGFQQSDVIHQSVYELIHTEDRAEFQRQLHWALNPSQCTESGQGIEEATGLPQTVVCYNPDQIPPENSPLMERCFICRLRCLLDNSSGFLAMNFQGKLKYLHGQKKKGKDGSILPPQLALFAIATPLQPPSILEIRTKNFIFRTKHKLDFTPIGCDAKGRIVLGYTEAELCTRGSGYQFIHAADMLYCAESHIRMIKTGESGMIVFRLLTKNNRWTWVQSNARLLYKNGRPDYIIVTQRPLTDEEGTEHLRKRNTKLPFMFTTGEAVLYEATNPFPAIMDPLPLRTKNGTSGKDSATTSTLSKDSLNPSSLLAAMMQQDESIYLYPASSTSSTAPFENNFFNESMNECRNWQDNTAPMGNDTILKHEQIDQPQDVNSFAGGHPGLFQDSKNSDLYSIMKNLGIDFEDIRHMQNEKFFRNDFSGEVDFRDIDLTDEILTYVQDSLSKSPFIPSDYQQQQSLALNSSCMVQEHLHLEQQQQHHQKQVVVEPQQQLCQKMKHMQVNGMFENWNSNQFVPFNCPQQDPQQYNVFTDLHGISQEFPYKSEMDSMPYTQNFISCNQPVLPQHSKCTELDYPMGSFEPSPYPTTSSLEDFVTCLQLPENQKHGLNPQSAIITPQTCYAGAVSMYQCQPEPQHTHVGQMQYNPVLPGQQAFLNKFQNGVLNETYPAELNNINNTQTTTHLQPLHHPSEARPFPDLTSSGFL
# HTR2A ag – agonists of mouse serotonin 5-HT2A receptor (HTR2A) | P35363 | CHO-K1 mHTR2A beta-arrestin complementation, luminescence; percent of 30 µM serotonin response | activation, % at 7.6 µM | hit rate 0.66% among 360,000 | AID 624169;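 active means activation above a run cutoff, the mean activation of all tested compounds plus 3 SD, cut at about 14% in these data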;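 further: 0% = plate median of compound wells and 100% = 30 µM serotonin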
# MsrA activ conf – confirmation of bovine methionine sulfoxide reductase A activators; shares compounds with bovine MsrA act; purified bovine MsrA, absorbance read-out; activation, % at 10.6 µM; hit rate 12% among 1,000; AID 602270; in the data active means activation above about 4%;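 further: enzyme coupled to thioredoxin and thioredoxin reductase with NADPH; 0% = vehicle wells and 100% = reference activator wells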
# * = called active by the depositor; / = no result given.
SMILES,AI-2 QS mod,TbMetRS inhib,MsrA inh,bovine MsrA act,AHR act,HTR2A ag,MsrA activ conf
Cc1ccccc1N=C1NC(=O)/C(=C/c2cccn2C)S1,3.8,0.3,1.8,8.1*,0.8,5.0,-1.9
CCCCS(=O)(=O)N1CCCc2nc(C)c(C)cc21,/,/,1.2,/,/,/,/
COCCSc1ccccc1C(=O)Nc1ccc2c(c1)OCO2,10.2,-0.4,0.5,-3.8,19.3,3.1,/
COc1ccc(S(=O)(=O)N(C)C[C@H]2Oc3c(NC(=O)Nc4ccccc4)cccc3C(=O)N([C@H](C)CO)C[C@@H]2C)cc1,/,-0.5,-1.3,-0.9,/,-5.2,/
Cc1ccc(NC(=O)CN(C)C(=O)c2cccc(S(=O)(=O)N3CCc4ccccc4C3)c2)cc1,/,-0.2,-0.4,10.3*,/,6.4,0.3
O=C(Nc1ccc2c(c1)OCO2)C(c1ccccc1)N1CCC2(CC1)OCCO2 (stereo not drawn),8.4,0.0,2.0,-1.6,11.4,-1.1,/
COc1ccccc1CC(NC(C)=O)C(=O)NC1CCN(c2nnnn2-c2ccccc2)CC1 (stereo not drawn),/,-1.0,/,-1.1,-0.8,1.3,/
C=CCNC(=O)c1ccccc1NC(=O)c1ccccc1C,7.0,-0.6,-0.8,8.6*,27.2,-5.7,-0.5
C/C(=N/NS(=O)(=O)c1ccc(Cl)cc1)c1ccncc1,27.1,-0.1,0.6,-1.0,1.7,5.7,/
O=C1CCC(C(=O)N2CCCC2)CN1Cc1cccc(C(F)(F)F)c1 (stereo not drawn),0.3,-0.2,-0.6,9.8*,-5.1,-3.6,1.8
Cc1cccc(NNC(=S)Nc2c(C)cccc2C)c1,19.9,0.5,1.3,8.0*,2.0,6.4,1.4
COc1ccc(-c2csc(/C(C#N)=C/Nc3cc4oc5ccccc5c4cc3OC)n2)cc1,6.5,0.5,-0.2,13.4*,9.1,-0.8,-0.5
Cc1oc2c(cc(NS(=O)(=O)c3ccc(C(C)C)cc3)c3ccccc32)c1C(=O)O,34.7,0.6,-1.2,2.3,16.8,4.4,/
O=C1CNC(=O)c2cc(Cl)ccc2N1,/,0.0,0.8,-2.5,/,-2.5,/
CCN1CCN(c2ccc(S(=O)(=O)N3CCCCC3)cc2NC(=O)c2cccc(C)c2)CC1,15.2,-0.4,-0.5,9.3*,-1.7,-3.6,-1.8
CC(C)(O)CN(CCCNC(=S)Nc1ccccc1)C(=S)Nc1ccccc1,/,-0.3,-0.3,14.3*,/,-0.4,-0.1
COc1ccccc1C1CC(c2cccs2)=NN1C(=O)CCC(=O)O (stereo not drawn),23.2,-1.0,2.0,-2.1,5.7,9.7,/
O=S(=O)(NC1=NCCCCC1)c1ccc2ccccc2c1,11.8,-0.4,-1.2,9.0*,16.7,0.8,-0.5
CC1COc2ccccc2N1C(=O)c1ccc(Cl)cc1 (stereo not drawn),-9.4,-0.7,0.3,9.0*,11.9,1.6,-4.7
CN1CCN(C(c2ccccn2)c2cc(Cl)c3cccnc3c2O)CC1 (stereo not drawn),-31.2,-0.5,1.8,18.0*,8.0,11.6,-2.0
Cc1ccc2nc(SCC(=O)Nc3cccc(S(=O)(=O)N(C)C)c3)[nH]c2c1,16.3,1.2,0.2,-1.4,10.6,-5.1,/
Cc1cccc(NC(=O)C2(C)CC3c4ccccc4C2c2ccccc23)c1 (stereo not drawn),3.7,-0.3,-0.5,8.9*,-1.0,10.8,-0.1
N#CC1=C(N)Oc2n[nH]c(-c3ccccc3)c2C1c1cccc(OC(=O)N2CCOCC2)c1 (stereo not drawn),15.0,-1.0,1.1,-9.9,4.9,2.0,/
Nc1ccccc1SC(CC(=O)c1ccccc1)c1ccccc1 (stereo not drawn),/,-0.2,/,7.9*,/,1.4,-0.4
COC(=O)[C@]12C[C@H](CC(=O)NCCCN3CCCC3=O)C(=O)N(Cc3ccccc3)C1=C[C@H](C1CCCC1)O[C@@H]2C,/,/,0.2,/,/,/,/
SMILES,AI-2 QS mod,TbMetRS inhib,MsrA inh,bovine MsrA act,AHR act,HTR2A ag,MsrA activ conf
O=S(=O)(Nc1ccccc1Cl)c1ccc(NS(=O)(=O)c2cccs2)cc1,30.8,0.3,-0.8,7.7*,-0.1,-6.0,0.3
COc1cccc(C2=Cc3ccc(F)cc3C(CC(C)=O)N2c2ccc(C#CC3(O)CCCCC3)cc2)c1 (stereo not drawn),/,-0.1,0.6,8.1*,/,-3.7,-2.0
COc1ccc(/C(O)=C2/C(=O)C(=O)N(CCN(C)C)C2c2ccccc2)cc1Cl (stereo not drawn),5.7,0.3,3.1,0.9,0.5,-1.8,/
COc1ccc(N2CCN(Cc3cc4c(cc3O)CCC4)CC2)cc1,18.5,-0.4,1.0,14.2*,-3.0,-2.6,-0.2
Cc1ccc(S(=O)(=O)NC(c2ccccc2)C(C)C(=O)n2nc(C)cc2C)cc1 (stereo not drawn),19.5,-0.7,-0.2,8.1*,-3.1,-0.6,0.6
COc1ccccc1OCCNC(=O)C(CCSC)NS(=O)(=O)c1ccccc1F (stereo not drawn),18.3,-0.3,-0.2,-0.9,-0.1,-0.2,/
O=C(Cc1c[nH]c2ccccc12)Nc1ccc(Nc2ccncc2)cc1,/,/,0.9,/,/,/,/
CC1(Cc2ccc(F)cc2)C(=O)Nc2ccc(-c3cccnc3)cc21 (stereo not drawn),/,0.5,0.2,-2.4,/,-1.7,/
CC1=C(C)CS(=O)N(c2ccc(S(N)(=O)=O)cc2)C1 (stereo not drawn),18.2,-0.7,-1.4,7.8*,0.7,5.0,-3.3
Cc1ccc(NC(=O)C(C)c2ccc([N+](=O)[O-])cc2)cc1Cl (stereo not drawn),14.0,1.2,-1.0,20.2*,1.4,13.7,0.0
Cc1cccc(NC(=O)c2cc(S(=O)(=O)N3CCCCC3)ccc2Cl)n1,/,-0.4,-0.3,12.4*,/,-5.3,-1.2
CC(=O)Nc1ccc(NC(=O)C(C)OC(=O)C2CCCCC2)cc1 (stereo not drawn),/,-0.1,-0.1,-6.0,0.2,-2.2,/
CCOc1ccc2oc(C(=O)OCC(=O)N3C(C)CCCC3C)c(C)c2c1 (stereo not drawn),/,-0.2,0.9,8.7*,1.1,7.8,-1.0
C[C@@H]1CN([C@@H](C)CO)C(=O)CCCn2cc(nn2)CO[C@H]1CN(C)C(=O)Nc1ccccc1F,/,/,1.0,/,/,/,/
O=c1[nH]c(=O)n(C2OC(CO)C(O)C2O)cc1F (stereo not drawn),/,-0.4,/,-2.2,/,0.4,/
COc1ccccc1OC(=O)c1ccc2nsnc2c1,7.5,-0.6,0.9,16.4*,0.5,1.4,3.2
CCOc1ccc(NC(=O)CSCc2cnn(-c3ccccc3)c2-n2cccc2)cc1,24.6,-0.9,-0.4,8.8*,0.7,-1.3,0.6
COc1cc(OC)c(C(=O)NC23CC4CC(CC(C4)C2)C3)cc1OC,15.4,0.0,-0.1,9.2*,4.3,2.9,-3.7
O=C(O)c1cc(S(=O)(=O)N2CCN(S(=O)(=O)c3ccc4ccccc4c3)CC2)ccc1Br,/,-0.1,0.6,-1.2,-0.7,-11.7,/
Cc1ccc(C)c(C(=O)OCC(=O)Nc2cccc(S(=O)(=O)NC3=NCCCCC3)c2)c1,14.2,0.1,-0.5,-2.6,-0.8,-0.3,/
CC(=O)NC(Cc1ccccc1C)C(=O)NC1CCN(c2nnnn2-c2ccccc2)CC1 (stereo not drawn),-2.2,-0.4,0.7,11.6*,0.4,7.5,-0.8
